Data: ChEMBL document CHEMBL4033781 (J Med Chem, 2018)

molecular target: N+/K+ ATPase alpha-4/beta-1 (Rattus norvegicus, UniProt Q64541); assay: Inhibition of recombinant rat Na+/K+-ATPase alpha4/beta1 expressed in baculovirus infected insect Sf9 cell membranes using [gamma-32P]ATP as substrate preincubated for 10 mins followed by substrate addition measured after 30 mins in presence of Na+, K+ and Mg2+ by liquid scintillation counting
Outline: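 Rat α/β1 isoforms were expressed in baculovirus-infected Sf9 cells (72 h, 27 °C), washed in 10 mM imidazole-HCl pH 7.5 with 1 mM EGTA, and homogenised. Homogenates were assayed in 120 mM NaCl, 30 mM KCl, 3 mM MgCl₂, 0.2 mM EGTA and 30 mM Tris-HCl pH 7.4. Reactions were started with 2 mM γ[³²P]-ATP (final) and run 30 min at 37 °C. Released ³²Pi was extracted as phosphomolybdate into isobutanol and scintillation counted. IC50 came from single-site dose–response fits.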

N+/K+ ATPase alpha-4/beta-1, sequence (Q64541 whole entry, other chains not shown, canonical isoform): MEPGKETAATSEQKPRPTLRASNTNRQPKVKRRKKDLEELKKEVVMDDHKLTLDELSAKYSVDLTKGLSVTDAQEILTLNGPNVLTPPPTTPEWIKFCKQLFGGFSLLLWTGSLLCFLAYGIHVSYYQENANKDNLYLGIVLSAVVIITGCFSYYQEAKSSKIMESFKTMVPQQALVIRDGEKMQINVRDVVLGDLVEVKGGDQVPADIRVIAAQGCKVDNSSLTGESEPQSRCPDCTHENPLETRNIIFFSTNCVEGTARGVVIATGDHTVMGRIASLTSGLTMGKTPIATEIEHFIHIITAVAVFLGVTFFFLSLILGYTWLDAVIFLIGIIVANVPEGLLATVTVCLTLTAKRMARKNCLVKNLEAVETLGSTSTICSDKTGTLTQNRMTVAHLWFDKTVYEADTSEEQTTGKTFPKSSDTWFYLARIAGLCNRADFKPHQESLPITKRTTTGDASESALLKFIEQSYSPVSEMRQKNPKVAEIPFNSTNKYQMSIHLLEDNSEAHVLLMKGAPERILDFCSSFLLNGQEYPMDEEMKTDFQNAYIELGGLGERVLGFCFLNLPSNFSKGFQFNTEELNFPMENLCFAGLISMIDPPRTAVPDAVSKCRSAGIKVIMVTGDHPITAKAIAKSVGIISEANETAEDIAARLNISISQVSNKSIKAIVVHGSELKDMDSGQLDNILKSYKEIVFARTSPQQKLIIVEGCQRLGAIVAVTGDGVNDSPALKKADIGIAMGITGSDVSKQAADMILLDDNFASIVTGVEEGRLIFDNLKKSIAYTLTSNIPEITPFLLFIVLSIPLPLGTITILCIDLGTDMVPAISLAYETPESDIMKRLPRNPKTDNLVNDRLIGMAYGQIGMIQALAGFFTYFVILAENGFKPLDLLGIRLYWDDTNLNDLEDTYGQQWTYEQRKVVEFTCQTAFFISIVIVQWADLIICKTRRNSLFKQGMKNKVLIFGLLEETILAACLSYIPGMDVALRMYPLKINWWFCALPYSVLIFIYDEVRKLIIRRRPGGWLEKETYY

Compound	IC50 [nM]
COCO[C@@H]1[C@H]2OC(C)(C)O[C@H]2[C@H](O[C@H]2C[C@H]3OC(C)(C)OC[C@]34[C@@H]3[C@@H](CC[C@]4(O)C2)[C@@]2(O)CC[C@H](C(O)c4cn(Cc5ccc(F)cc5)nn4)[C@@]2(C)C[C@H]3OCOC)O[C@H]1C (mixture of isomers)	12 to 70
COCO[C@H]1C[C@H]2OC(C)(C)OC[C@]23[C@@H]2[C@@H](CC[C@]3(O)C1)[C@@]1(OCOC)CC[C@H](c3cn(Cc4ccccc4)nn3)[C@@]1(C)C[C@H]2OCOC	5 to 6.9
COCO[C@H]1C[C@H]2OC(C)(C)OC[C@]23[C@@H]2[C@@H](CC[C@]3(O)C1)[C@@]1(OCOC)CC[C@H](/C=N/O)[C@@]1(C)C[C@H]2OCOC	1.4 to 2.9
COCO[C@H]1C[C@H]2OC(C)(C)OC[C@]23[C@@H]2[C@@H](CC[C@]3(O)C1)[C@@]1(OCOC)CC[C@H](C(O)C(F)(F)F)[C@@]1(C)C[C@H]2OCOC (mixture of isomers)	5600 to 5900
COCO[C@H]1C[C@H]2OC(C)(C)OC[C@]23[C@@H]2[C@@H](CC[C@]3(O)C1)[C@@]1(OCOC)CC[C@H](C(=O)O)[C@@]1(C)C[C@H]2OCOC	39 to 77
COCO[C@H]1C[C@H]2OC(C)(C)OC[C@]23[C@@H]2[C@@H](CC[C@]3(O)C1)[C@@]1(OCOC)CC[C@H](C#N)[C@@]1(C)C[C@H]2OCOC	16000 to 37000
COc1ccc(-c2cn(C[C@H]3CC[C@]4(O)[C@@H]5CC[C@]6(O)C[C@@H](O)C[C@@H](O)[C@]6(CO)[C@H]5[C@H](O)C[C@]34C)nn2)cc1	15000 to 39000
C[C@@H]1O[C@@H](O[C@H]2C[C@@H](O)[C@]3(CO)[C@H]4[C@H](O)C[C@]5(C)[C@@H](C(O)c6cn(Cc7ccc(F)cc7)nn6)CC[C@]5(O)[C@@H]4CC[C@]3(O)C2)[C@H](O)[C@H](O)[C@H]1O (mixture of isomers)	13 to 44
COCO[C@@H]1[C@H]2OC(C)(C)O[C@H]2[C@H](O[C@H]2C[C@H]3OC(C)(C)OC[C@]34[C@@H]3[C@@H](CC[C@]4(O)C2)[C@@]2(O)CC[C@H](C(O)CO)[C@@]2(C)C[C@H]3OCOC)O[C@H]1C (mixture of isomers)	2100 to 3700
C[C@]12C[C@@H](O)[C@H]3[C@@H](CC[C@]4(O)C[C@@H](O)C[C@@H](O)[C@]34CO)[C@@]1(O)CC[C@@H]2c1cn(Cc2ccc(F)cc2)nn1	32 to 49
C#CC(O)[C@H]1CC[C@]2(OCOC)[C@@H]3CC[C@]4(O)C[C@@H](OCOC)C[C@H]5OC(C)(C)OC[C@]54[C@H]3[C@H](OCOC)C[C@]12C (mixture of isomers)	10 to 60
C[C@@H]1O[C@@H](O[C@H]2C[C@@H](O)[C@]3(CO)[C@H]4[C@H](O)C[C@]5(C)[C@@H](C(O)c6cn(Cc7ccccc7)nn6)CC[C@]5(O)[C@@H]4CC[C@]3(O)C2)[C@H](O)[C@H](O)[C@H]1O (mixture of isomers)	1200 to 1500
C[C@@H]1O[C@@H](O[C@H]2C[C@H]3OC(C)(C)OC[C@]34[C@H]3[C@H](O)C[C@]5(C)[C@@H](C6=CC(=O)OC6)CC[C@]5(O)[C@@H]3CC[C@]4(O)C2)[C@@H]2OC(C)(C)O[C@@H]2[C@H]1O	4 to 4.3
COCO[C@@H]1[C@H]2OC(C)(C)O[C@H]2[C@H](O[C@H]2C[C@H]3OC(C)(C)OC[C@]34[C@@H]3[C@@H](CC[C@]4(O)C2)[C@@]2(O)CC[C@H](C=O)[C@@]2(C)C[C@H]3OCOC)O[C@H]1C	4.9 to 7.1
C[C@]12C[C@@H](O)[C@H]3[C@@H](CC[C@]4(O)C[C@@H](O)C[C@@H](O)[C@]34CO)[C@@]1(O)CC[C@@H]2c1cn(Cc2ccc(Cl)cc2)nn1	32 to 43
COCO[C@@H]1[C@H]2OC(C)(C)O[C@H]2[C@H](O[C@H]2C[C@H]3OC(C)(C)OC[C@]34[C@@H]3[C@@H](CC[C@]4(O)C2)[C@@]2(O)CC[C@H](C#N)[C@@]2(C)C[C@H]3OCOC)O[C@H]1C	33 to 62
